Most compounds without a hit are left out; they make up all but 29% or so of the library.
CYP2C19 activ: increases human CYP2C19 enzyme activity. activation factor at 5 µM. P33261. recombinant CYP2C19, luciferin-H EGE luminescence; stronger effect = higher value; 0 = fully inhibited enzyme, 1 = untreated enzyme. 96,000 tested, under 10 active;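 active = activation factor of at least 2 at 5 µM in the primary screen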;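 note: 0 = wells with 2.5 mM tranylcypromine and 1 = vehicle-only wells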
CYP2C9 activ: increases human cytochrome P450 2C9 activity; P11712; recombinant CYP2C9, luciferin-H conversion, luminescence; stronger effect = higher value; factor 1 = untreated enzyme, 0 = blocked; activation factor at 5 µM; 96,000 tested, 1.4% active; AID 1024;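 active = activation factor of 2 or more for CYP2C9 at a 5 µM dose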;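 note: 0 = sulfaphenazole-blocked wells and 1 = vehicle-only wells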
Target sequence (P11712 whole entry, looked up): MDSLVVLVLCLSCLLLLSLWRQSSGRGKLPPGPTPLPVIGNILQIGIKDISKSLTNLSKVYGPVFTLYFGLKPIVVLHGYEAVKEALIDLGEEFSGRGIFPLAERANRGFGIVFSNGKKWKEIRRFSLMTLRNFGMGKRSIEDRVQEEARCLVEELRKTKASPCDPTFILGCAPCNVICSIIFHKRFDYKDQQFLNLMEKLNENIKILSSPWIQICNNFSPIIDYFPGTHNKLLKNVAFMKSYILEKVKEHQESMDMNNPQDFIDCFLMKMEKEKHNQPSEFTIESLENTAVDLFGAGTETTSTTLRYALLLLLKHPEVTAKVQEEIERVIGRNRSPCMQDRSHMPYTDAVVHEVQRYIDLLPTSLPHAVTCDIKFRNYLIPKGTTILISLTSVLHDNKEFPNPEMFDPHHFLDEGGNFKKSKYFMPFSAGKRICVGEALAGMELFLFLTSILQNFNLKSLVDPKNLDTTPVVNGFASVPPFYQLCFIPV
Ecoli WT expand: growth inhibitors of E. coli BW25113 wild type. OD600 absorbance. growth inhibition, % at 100 µM. 98,000 tested, 0.15% active;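 active = growth inhibition above about 50% at one test dose, limit read from the data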;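 note: growth measured after 20 h incubation at 37 °C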
Ecoli tolC: blocks growth of E. coli BW25113 tolC mutant; OD615; growth inhibition, % at 10 µM (by protocol); 65,000 tested, 2.2% active; AID 573;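 active = growth inhibition at or above a cutoff equal to the mean over every tested compound plus 3 SD, cut at about 60% in these data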;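 note: growth measured after 20 h incubation at 37 °C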
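Doses: one dose of 10 µM final / Material: E. coli BW25113 ΔtolC::kan, tolC deletion mutant strain / Buffer or medium: LB with kanamycin 50 µg/mL / Evaluation: percent growth inhibition / Detection: optical density read at 615 nm / Incubation: 37 °C, 20 h exposure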
CYP2C9 inh: inhibitors of human CYP2C9 | AID 777 | P11712 | 96,000 tested, 20% active | inhibition, % at 5 µM | CYP2C9 Supersomes, luciferin-H conversion, luminescence;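 active = blocking of liver enzyme CYP2C9 beyond about 50% at 5 µM, limit read from the data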
CYP2C19 inh: blocks human cytochrome P450 2C19 | CYP2C19 Supersomes, luciferin-H EGE luminescence, 30 min | inhibition, % at 5 µM | 96,000 tested, 21% active | AID 778;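 active = CYP2C19 inhibition above a set limit at 5 µM in the primary screen, cut at about 50% in these data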;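 note: plate controls were negative control wells for no effect and 2.5 mM tranylcypromine positive control for full effect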
* = called active by the depositor; x = no result shown.

SMILES	CYP2C19 activ	CYP2C9 activ	Ecoli WT expand	Ecoli tolC	CYP2C9 inh	CYP2C19 inh
CCOC(=O)c1cc(C(=O)OCC)c2ccccn2c1=O	1	0.9	-2	x	14	3
COc1cccc(OCCNc2cc(Cl)ccc2[N+](=O)[O-])c1	0.5	0.6	-10	x	42	46
CC(C)OC(=O)CSc1nc2ccccc2s1	0.8	0.9	7	2	8	20
O=S(=O)(Nc1nc2ccc(S(=O)(=O)N3CCCCC3)cc2s1)c1ccccc1	0.9	0	5	x	99*	10
COc1ccccc1OCC(=O)Sc1ccc(C)cc1	0.7	0.8	-1	-27	19	31
CS(=O)(=O)N(CC(=O)N1CCCCC1)c1ccc(Cl)c(C(F)(F)F)c1	0.8	1	9	x	-1	16
O=C1CCN(C(=O)c2ccccc2)C2CCCCC12 (stereo not drawn)	0.9	1.2	6	-8	-16	13
CCOC(=O)CCP(=O)(O)C(C)(O)c1ccccc1 (stereo not drawn)	1.1	1.1	6	x	-11	-13
Cc1cc(C(=O)NCCC2=CCCCC2)c(C)o1	0.4	0.7	1	17	27	61*
CCOC(=O)c1c2c(c(=S)n(-c3ccccc3)c1N)CCC2	0.4	0.5	-2	22	54*	60*
COc1ccc(CCNC(=S)Nc2ccccc2C)cc1	0.5	0.8	5	x	24	48
CC1=C(C(=O)NCCCOC(C)C)C2(CCC(C)CC2)OC1=O (stereo not drawn)	0.4	0.9	0	-1	14	64*
COc1ccccc1-c1noc(-c2ccncc2)n1	0.1	0.9	3	9	13	89*
COc1ccc(Nc2nc(N)nc(C(F)(F)F)n2)c(OC)c1	0.6	0.7	0	-11	29	44
Cc1nn(C)c(Oc2ccccc2)c1CCNS(=O)(=O)c1ccc(Cl)cc1	0	0.2	25	x	80*	97*
O=C(NNC(=O)c1ccc(SCC2CCCO2)c([N+](=O)[O-])c1)c1ccc(F)cc1 (stereo not drawn)	1	0.8	-4	x	19	-3
O=C(c1ccc(Cl)cc1)N1CCC(O)(CSc2ccc(Cl)cc2)CC1	0.8	0.7	-7	x	28	23
CCCNS(=O)(=O)c1ccc(CCC(=O)NCc2ccc3c(c2)OCO3)cc1	0.2	0.3	4	10	74*	80*
C#CCOc1c(Br)cc(/C=N\NC(=O)CN2CCOCC2)cc1OCC	0.7	0.4	4	x	59*	31
COc1nc2ccc(C)cc2cc1-c1noc(-c2ccccc2)n1	0.9	0.6	-11	x	36	13
Cn1c(=O)cc(OCC(=O)Nc2ccccn2)c2ccccc21	0.5	0.7	-6	-2	35	53*
O=C(Nc1ccc(CN2CCOCC2)cc1)c1ccc(-c2cc(Cl)ccc2Cl)o1	0.5	0.3	-6	x	65*	55*
N#C/C(=C1/CCCCCN1)c1nnc2n1CCCCC2	1	1	6	-9	-4	2
Cc1nn(-c2ccccc2)c(C)c1/C=N/NC(=O)CSc1nc2ccccc2c(=O)n1-c1ccc(Br)cc1	0.7	0.5	-13	x	51*	32
CCOC(=O)c1c(C)n(CCNC(C)=O)c2ccc(O)cc12	0.4	0.6	0	x	44	60*
SMILES	CYP2C19 activ	CYP2C9 activ	Ecoli WT expand	Ecoli tolC	CYP2C9 inh	CYP2C19 inh
Cc1ccccc1NC(=O)C(C)O/N=C/c1cccc([N+](=O)[O-])c1 (stereo not drawn)	0	0.1	3	x	93*	95*
CC(c1nnc(SCC(=O)NC(=O)NCc2ccco2)n1-c1ccc(Cl)cc1)N(C)C (stereo not drawn)	0.8	0.8	4	6	21	17
Cc1cc2n(n1)C(c1ccccc1Cl)Nc1ccccc1-2 (stereo not drawn)	0.1	0.2	10	22	75*	86*
Clc1ccc(-c2nn3cnnc3s2)c(Cl)c1	0.1	0.7	1	12	29	89*
Cn1c(CCNC(=O)c2ccco2)nc2cc(NC(=O)c3ccco3)ccc21	1	1	6	-20	1	3
CCOC(=O)C(C)Sc1cc(CS(=O)(=O)c2ccccc2)nc(-c2ccccc2)n1 (stereo not drawn)	0.2	0	-20	x	96*	77*
O=C(O)Cn1nnc(-c2cccs2)n1	1	1	-1	-9	-2	-3
COc1ccc(-n2c(C)cc(C(=O)CSc3nn4c(=O)c(C(C)(C)C)nnc4s3)c2C)cc1	0.4	0.2	-4	3	78*	58*
CC(NS(=O)(=O)c1ccc(F)cc1)C(c1cccs1)N1CCN(C)CC1 (stereo not drawn)	x	x	x	-13	x	x
Cc1[nH]nc2ncc(C(=O)c3ccccc3O)cc12	0.7	0.7	5	2	34	25
CC(C)C(=O)NC(c1ccc([N+](=O)[O-])cc1)c1c(O)ccc2ccccc12 (stereo not drawn)	1	0.9	-5	x	9	4
CCOC(=O)c1c(NC(=O)c2nn(CC)cc2Br)c(C#N)nn1-c1ccccc1	0.4	0.5	-11	10	50	64*
COc1ccc(OCCSc2ncccn2)cc1	0.1	0.6	3	-18	37	87*
COc1cccc(NC(=O)NCc2cccn2C)c1	0.7	1	7	-5	5	26
Cc1cccc(CS(=O)(=O)c2nnc([C@H](Cc3ccccc3)NC(=O)OC(C)(C)C)o2)c1	0.6	0.4	4	x	56*	36
O=C(NCc1ccccc1)c1c[nH]c2ccc(S(=O)(=O)Nc3ccc4c(c3)OCCO4)cc2c1=O	0.7	0.1	-14	61*	89*	32
COCCN(C(=O)Nc1ccccc1)c1ccccc1	0.8	0.9	0	x	7	15
CCN(c1cccc(C)c1)c1nc2ccsc2c(=O)s1	0.3	0.1	-3	x	87*	65*
O=C(Cc1cccs1)Nc1nnc(Cc2ccc(F)cc2)s1	0.8	0.9	-5	x	7	15
O=C(COC(=O)c1ccncc1)Nc1cc(Cl)c(Cl)cc1Cl	0	0.1	4	x	88*	98*
COc1ccc2[nH]c(=O)c(CN(CCCN(C)C)C(=O)Nc3ccc(F)cc3)cc2c1	0.8	1.1	3	-3	-5	16
O=C1NCC(O)=C1C=NC12CC3CC(CC(C3)C1)C2	1	1.1	-3	-15	-9	-3
FC(F)(F)c1cc(-c2ccccc2)nc(NCC2CCCO2)n1 (stereo not drawn)	0.9	0.8	14	22	19	10
C=CCc1ccccc1OCC(O)CN1CCN(c2ccccc2F)CC1 (stereo not drawn)	0.3	0.5	13	31	55*	66*
CC(=O)c1c(C(C)=O)c(C)n(NC(=O)c2ccncc2)c1C	0.1	0.6	6	11	45	89*
CN(C)/C=N/c1nc2ccc3c(c2s1)CCCC3	0.2	0.9	x	3	8	81*
NC(=S)N/N=C/c1ccccc1OCc1cccc(Cl)c1	0.8	0.9	2	x	10	21
CN(c1cccc(NC(=O)CN(c2ccc(C34CC5CC(CC(C5)C3)C4)cc2)S(C)(=O)=O)c1)S(C)(=O)=O	0.8	0.5	-1	x	54*	17

Assay outcomes (PubChem)
